Experimental data as given in ChEMBL document CHEMBL1148546, “3-Arylpiperazinylethyl-1H-pyrrolo[2,3-d]pyrimidine-2,4(3H,7H)-dione derivatives as novel, high-affinity and selective alpha(1)-adrenoceptor ligands” (Bioorg Med Chem Lett, 2006).

What was measured:
[1] = molecular target: T1, Adrenergic receptor alpha-1 (Homo sapiens, UniProt P35348+P25100+P35368); test: Binding affinity to adrenergic alpha-1 receptor; format: protein assay
T1 sequence (P35348 whole entry): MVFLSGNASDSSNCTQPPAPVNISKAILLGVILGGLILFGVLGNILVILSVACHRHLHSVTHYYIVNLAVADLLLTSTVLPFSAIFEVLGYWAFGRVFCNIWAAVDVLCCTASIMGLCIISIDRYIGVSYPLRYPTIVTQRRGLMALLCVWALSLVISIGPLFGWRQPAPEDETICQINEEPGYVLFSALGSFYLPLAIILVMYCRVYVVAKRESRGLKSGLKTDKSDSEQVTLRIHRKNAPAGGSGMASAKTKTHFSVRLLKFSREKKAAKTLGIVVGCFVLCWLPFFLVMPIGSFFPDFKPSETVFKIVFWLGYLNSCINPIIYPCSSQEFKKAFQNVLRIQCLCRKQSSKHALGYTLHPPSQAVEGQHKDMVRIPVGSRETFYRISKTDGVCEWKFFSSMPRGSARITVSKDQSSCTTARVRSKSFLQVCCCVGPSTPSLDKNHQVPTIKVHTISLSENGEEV
T1 sequence (P25100 whole entry): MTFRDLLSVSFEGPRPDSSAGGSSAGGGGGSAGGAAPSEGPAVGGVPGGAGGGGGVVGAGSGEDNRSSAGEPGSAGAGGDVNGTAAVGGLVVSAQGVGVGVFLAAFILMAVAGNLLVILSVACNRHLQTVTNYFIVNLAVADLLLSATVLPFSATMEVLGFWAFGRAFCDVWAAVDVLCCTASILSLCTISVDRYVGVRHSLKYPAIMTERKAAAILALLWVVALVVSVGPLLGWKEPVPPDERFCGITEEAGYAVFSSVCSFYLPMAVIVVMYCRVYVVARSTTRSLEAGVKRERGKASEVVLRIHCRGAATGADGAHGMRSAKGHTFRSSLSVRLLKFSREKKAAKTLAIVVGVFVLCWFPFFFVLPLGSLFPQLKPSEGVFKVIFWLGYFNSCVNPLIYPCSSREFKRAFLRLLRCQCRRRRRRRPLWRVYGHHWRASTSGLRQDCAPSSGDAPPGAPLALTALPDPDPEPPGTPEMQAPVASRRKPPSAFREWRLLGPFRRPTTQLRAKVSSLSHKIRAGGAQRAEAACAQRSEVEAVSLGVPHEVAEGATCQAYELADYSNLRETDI
T1 sequence (P35368 whole entry): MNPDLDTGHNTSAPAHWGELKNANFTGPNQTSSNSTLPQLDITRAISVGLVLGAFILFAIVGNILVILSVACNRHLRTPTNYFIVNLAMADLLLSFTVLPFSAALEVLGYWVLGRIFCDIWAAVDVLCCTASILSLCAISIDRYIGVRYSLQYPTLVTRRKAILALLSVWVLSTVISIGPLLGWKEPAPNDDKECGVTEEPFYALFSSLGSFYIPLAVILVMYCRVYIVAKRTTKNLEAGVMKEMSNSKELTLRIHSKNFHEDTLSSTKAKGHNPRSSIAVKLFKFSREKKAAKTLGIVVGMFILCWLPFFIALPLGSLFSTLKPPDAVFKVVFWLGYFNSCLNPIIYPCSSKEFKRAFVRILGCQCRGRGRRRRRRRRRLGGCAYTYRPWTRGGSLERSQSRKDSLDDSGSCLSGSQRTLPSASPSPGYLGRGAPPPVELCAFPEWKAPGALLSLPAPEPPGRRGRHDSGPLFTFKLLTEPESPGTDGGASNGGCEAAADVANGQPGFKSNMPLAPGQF

Homo sapiens [2] = organism: Homo sapiens; test: Selectivity for 5HT1A over adrenergic alpha-1 receptor
Procedure, shortened: (§1)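 Selectivity is the ratio of Ki at 5-HT1A, D1 or D2 to Ki at α1. Ki values are means (±SD) of three separate experiments.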

Homo sapiens [3] = organism: Homo sapiens; test: Selectivity for dopamine D1 over adrenergic alpha-1 receptor; procedure, shortened: as §1
[4] = molecular target: T2, Alpha-1A adrenergic receptor (Rattus norvegicus) (UniProt P43140); test: Antagonistic activity at ADRA1A in isolated rat prostatic vas deferens; format: functional, tissue-based
T2 sequence (whole entry): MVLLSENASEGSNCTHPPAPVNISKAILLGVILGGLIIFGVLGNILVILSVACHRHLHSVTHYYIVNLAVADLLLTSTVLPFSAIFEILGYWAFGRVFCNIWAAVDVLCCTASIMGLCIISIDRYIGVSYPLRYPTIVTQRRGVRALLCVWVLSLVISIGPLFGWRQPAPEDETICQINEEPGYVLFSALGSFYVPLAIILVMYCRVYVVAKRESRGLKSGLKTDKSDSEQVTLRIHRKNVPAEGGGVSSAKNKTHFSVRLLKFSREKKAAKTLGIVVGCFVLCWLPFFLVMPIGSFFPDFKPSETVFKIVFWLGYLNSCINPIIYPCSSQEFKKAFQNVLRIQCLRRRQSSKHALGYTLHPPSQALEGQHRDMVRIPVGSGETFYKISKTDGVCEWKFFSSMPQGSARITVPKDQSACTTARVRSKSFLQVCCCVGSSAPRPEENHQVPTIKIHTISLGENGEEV
Procedure, shortened: (§2)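 Antagonism in isolated rat tissues: prostatic vas deferens (α1A), spleen (α1B), thoracic aorta (α1D). Each compound tested at a single concentration, and each concentration was investigated at least four times. pKb was calculated by the van Rossum method. pA2 was derived from Arunlakshana–Schild plots. WB4101 was used as the standard.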

[5] = molecular target: T3, Alpha-1B adrenergic receptor (Rattus norvegicus) (UniProt P15823); test: Antagonistic activity at ADRA1B in rat spleen; format: functional, tissue-based; procedure, shortened: as §2
T3 sequence (whole entry): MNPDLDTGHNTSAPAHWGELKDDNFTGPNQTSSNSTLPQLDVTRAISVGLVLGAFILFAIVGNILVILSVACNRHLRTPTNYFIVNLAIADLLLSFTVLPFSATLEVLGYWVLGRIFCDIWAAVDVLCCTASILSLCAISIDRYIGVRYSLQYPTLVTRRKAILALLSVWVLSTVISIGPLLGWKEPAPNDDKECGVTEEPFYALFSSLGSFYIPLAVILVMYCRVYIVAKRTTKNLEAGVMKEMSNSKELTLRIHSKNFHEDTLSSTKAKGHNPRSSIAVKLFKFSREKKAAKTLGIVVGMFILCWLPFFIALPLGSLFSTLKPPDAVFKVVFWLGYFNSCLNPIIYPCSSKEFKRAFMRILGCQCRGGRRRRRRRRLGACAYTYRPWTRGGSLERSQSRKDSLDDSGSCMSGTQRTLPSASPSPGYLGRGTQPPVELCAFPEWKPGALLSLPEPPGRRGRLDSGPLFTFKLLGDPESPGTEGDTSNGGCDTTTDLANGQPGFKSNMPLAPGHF

D(2) dopamine receptor = D(2) dopamine receptor (Homo sapiens, UniProt P14416); test: Binding affinity to dopamine D2 receptor
Sequence of D(2) dopamine receptor (P14416 whole entry): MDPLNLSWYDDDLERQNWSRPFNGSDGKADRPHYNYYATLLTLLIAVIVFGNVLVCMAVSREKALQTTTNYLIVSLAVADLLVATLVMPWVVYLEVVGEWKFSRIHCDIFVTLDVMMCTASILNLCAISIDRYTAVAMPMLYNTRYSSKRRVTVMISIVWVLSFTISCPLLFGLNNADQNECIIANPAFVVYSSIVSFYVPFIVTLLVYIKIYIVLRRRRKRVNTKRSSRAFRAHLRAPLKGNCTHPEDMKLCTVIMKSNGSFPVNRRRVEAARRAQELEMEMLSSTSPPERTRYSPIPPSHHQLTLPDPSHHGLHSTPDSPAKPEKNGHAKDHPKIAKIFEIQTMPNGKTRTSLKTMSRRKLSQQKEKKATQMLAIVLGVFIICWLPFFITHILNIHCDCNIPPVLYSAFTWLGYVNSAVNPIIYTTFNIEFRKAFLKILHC

Rattus norvegicus = organism: Rattus norvegicus; test: Selectivity for ADRA1D over ADRA1B
Procedure, shortened: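 Subtype selectivity is the antilog of the difference between the pKb values at α1A, α1B and α1D, measured in isolated rat prostatic vas deferens, spleen and thoracic aorta.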

D(1A) dopamine receptor = D(1A) dopamine receptor (Homo sapiens, UniProt P21728); test: Binding affinity to dopamine D1 receptor
Sequence of D(1A) dopamine receptor (P21728 whole entry): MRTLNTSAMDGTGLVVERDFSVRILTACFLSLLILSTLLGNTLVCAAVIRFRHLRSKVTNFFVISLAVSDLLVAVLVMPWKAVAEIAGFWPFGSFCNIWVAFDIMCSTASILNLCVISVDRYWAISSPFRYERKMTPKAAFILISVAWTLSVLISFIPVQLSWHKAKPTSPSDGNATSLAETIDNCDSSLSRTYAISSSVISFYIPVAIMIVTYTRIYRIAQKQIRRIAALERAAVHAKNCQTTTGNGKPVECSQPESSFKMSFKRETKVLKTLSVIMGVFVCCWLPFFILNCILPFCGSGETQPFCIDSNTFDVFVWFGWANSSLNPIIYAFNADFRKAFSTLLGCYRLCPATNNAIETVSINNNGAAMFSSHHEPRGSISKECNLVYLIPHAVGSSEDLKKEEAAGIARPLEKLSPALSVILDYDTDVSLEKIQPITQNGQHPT

| SMILES | Ki [1] [nM] | Ratio Ki (Homo sapiens [2]) | Ratio Ki (Homo sapiens [3]) | pKb [4] | pKb [5] | Ki (D(2) dopamine receptor) [nM] | Ratio pKb (Rattus norvegicus) | Ki (D(1A) dopamine receptor) [nM] |
| --- | --- | --- | --- | --- | --- | --- | --- | --- |
| COc1ccc(-c2cc3c(=O)n(CCN4CCN(c5ccccc5Cl)CC4)c(=O)[nH]c3[nH]2)cc1 | 16.4 | 65 | 17 | 7.48 | 8.03 | 165 | 0.5 | 272 |
| O=c1[nH]c2[nH]c(-c3ccc(Cl)cc3)cc2c(=O)n1CCN1CCN(c2ccccc2Cl)CC1 | 2.64 | 573 | 206 | 6.41 | 6.64 | 2370 | 10 | 544 |
| Cc1ccc(-c2cc3c(=O)n(CCN4CCN(c5ccccc5Cl)CC4)c(=O)[nH]c3[nH]2)cc1 | 11.71 | 155 | 33 | 7.25 | 7.5 | 1720 | 2 | 389 |
| Cc1ccc(-c2cc3[nH]c(=O)n(CCN4CCN(c5ccccc5Cl)CC4)c(=O)c3[nH]2)cc1 | 17.26 | > 500 | > 500 | 6.72 | 6.37 | > 10000 | 1 | > 10000 |
